Measurements pooled from the literature.
Lines come from different studies, so protocols differ.
Target: Mitogen-activated protein kinase kinase kinase 11 (MAP3K11, Homo sapiens, UniProt Q16584)

COc1cc2ncnc(Nc3ccc(F)c(Cl)c3)c2cc1OCCCN1CCOCC1
remaining signal (cell-free assay; 0.5 µM): 102%

COc1cc(Nc2cnc(C#N)c(O[C@H](C)CN(C)C)n2)ncc1-c1cnn(C)c1
remaining activity (enzyme activity, inhibitor, radiometric; 1 µM): 68%

O=C1NC(=O)c2cc(Nc3ccc(F)cc3)c(Nc3ccc(F)cc3)cc21
remaining signal (cell-free assay; 0.5 µM): 98.4%

COCCOc1nc(-c2ccc(Cl)nc2)nc2c1CN(C(=O)c1ncn3ccccc13)CC2
remaining binding (cell-free assay, competition with immobilised ligand; 0.1 µM): 100%

CC/C(=N\NC(=O)NCc1cccc(O)c1)c1ccc(O)c(C)c1O
inhibition (enzyme activity, inhibitor; 0.1 µM): 9.4%

NS(=O)(=O)c1ccc(CNc2nc(Nc3cccc(CN4CCOCC4)c3)ncc2Br)cc1
remaining activity (enzyme activity, inhibitor, radiometric; 1 µM): 34%

CCOCCn1cc(C(=O)Nc2ccc(-n3nc(-c4cccnc4)cc3C(F)(F)F)cn2)ccc1=O
remaining binding (cell-free assay, competition with immobilised ligand; 1 µM): 100%

Cc1nn(CC(F)(F)F)cc1Nc1nccc(NCCCNC(=O)C2CCC2)n1
remaining activity (enzyme activity, inhibitor, radiometric; 1 µM): 106%

CCc1ccccc1C(=O)Nc1n[nH]c2c(C)c(F)c(C3C(C#N)=C(C)N(C)C(C)=C3C#N)cc12
remaining binding (cell-free assay, competition with immobilised ligand; 1 µM): 88%

Nc1ncnc2occ(-c3ccc(NC(=O)Nc4cc(C(F)(F)F)ccc4F)cc3)c12
remaining signal (cell-free assay, inhibitor; 20 µM): 2.9%

O=C(NCCCNc1nc(Nc2cccc(NC(=O)N3CCCC3)c2)ncc1Br)C1CCC1
remaining activity (enzyme activity, inhibitor, radiometric; 1 µM): -3%

Cc1ccc(NC(=O)c2ccc(CN3CCN(C)CC3)cc2)cc1Nc1nc(-c2cccnc2)cs1
remaining signal (cell-free assay; 0.5 µM): 101%

Cc1nn(CC(F)(F)F)cc1Nc1ncc(Br)c(NCc2ccc(S(N)(=O)=O)cc2)n1
remaining activity (enzyme activity, inhibitor, radiometric; 1 µM): 82%

CC(=O)N1CCC(c2ccc(C(=O)NC(=N)N)cc2C(F)(F)F)CC1
remaining binding (cell-free assay, competition with immobilised ligand; 1 µM): 100%

C[C@H]1CCN(c2nccc(-c3cnn4ncccc34)n2)C1
remaining binding (binding; 1 µM): 93%

CN(C)c1ncnc(-c2ccc3nc(Nc4cc(CN5CCN(C(=O)CC(F)(F)F)CC5)ccn4)[nH]c3c2)c1Cl
remaining binding (cell-free assay, competition with immobilised ligand; 1 µM): 100%

CN1CCc2cc(Nc3ncc(C4CC4)c(NCCCNC(=O)C4CCC4)n3)ccc2C1
remaining activity (enzyme activity, inhibitor, radiometric; 1 µM): 44%

O=C(NCc1ncc(C(F)(F)F)cc1Cl)c1ccc2c(c1)C1(CCS(=O)(=O)CC1)[C@@H](C1CC1)N2S(=O)(=O)c1ccc(F)cc1
remaining binding (cell-free assay, competition with immobilised ligand; 1 µM): 100%

O=C(NCCCNc1nc(Nc2cccc(NC(=O)N3CCCC3)c2)ncc1I)c1cccs1
remaining activity (enzyme activity, inhibitor, radiometric; 1 µM): 1%
